Results gathered from unrelated publications.
Protocols differ between the studies behind these lines.
Organism: Pichia kudriavzevii
Effect on: microbial growth

SMILES	method	strain	time	MIC
CCCCCCCCCN1CCNCC1	broth dilution	ATCC6258	48 h	31.3 µg/mL
CCCCCCCOc1c(OC)cc(NC(C)CCCN)c2nc(C(C)(C)C)cc(C)c12 (stereo not shown)		ATCC6258		5 µg/mL
CC1(C)CC[C@]2(C(=O)O)CC[C@]3(C)C(=CC[C@@H]4[C@@]5(C)CC[C@H](O)C(C)(C)[C@@H]5CC[C@]43C)[C@@H]2C1	broth dilution	ATCC6258	48 h	500 µg/mL
OC(Cn1cncn1)(Cn1cncn1)c1ccc(F)cc1F	broth dilution	ATCC6258		32 µg/mL
CCCCCCCCN1CCNCC1	broth dilution	ATCC6258	48 h	> 31.3 µg/mL
OC(Cn1cncn1)(Cn1cncn1)c1ccc(F)cc1F	broth dilution	ATCC6258	48 h	50 µg/mL
C[C@@H]1[C@H](O)[C@@H](C)/C=C/C=C/C=C/C=C/C=C/C=C/C=C/[C@H](O[C@@H]2O[C@H](C)[C@@H](O)[C@H](N)[C@@H]2O)C[C@@H]2O[C@](O)(C[C@@H](O)C[C@@H](O)[C@H](O)CC[C@@H](O)C[C@@H](O)CC(=O)O[C@H]1C)C[C@H](O)[C@H]2C(=O)O		ATCC6258		1.25 µg/mL
C[C@@H]1[C@H](O)[C@@H](C)/C=C/C=C/C=C/C=C/C=C/C=C/C=C/[C@H](O[C@@H]2O[C@H](C)[C@@H](O)[C@H](N)[C@@H]2O)C[C@@H]2O[C@](O)(C[C@@H](O)C[C@@H](O)[C@H](O)CC[C@@H](O)C[C@@H](O)CC(=O)O[C@H]1C)C[C@H](O)[C@H]2C(=O)O				0.5 µM
CCCCCCCCCCCCCCN1CCNCC1	broth dilution	ATCC6258	48 h	0.975 µg/mL
CCCCCOc1c(OC)cc(NC(C)CCCNC(=O)C(N)CC(C)C)c2nc(C(C)(C)C)ccc12 (stereo not shown)		ATCC6258		10 µg/mL
